Assay results from PubChem BioAssay AID1899 (The Scripps Research Institute Molecular Screening Center, 2009).
Among all 300,000 compounds or so, about 1,000 (0.33%) were called active. What follows is part of a selection rich in actives, with near analogues and random picks from the rest. Unmarked numbers belong to inactive results.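 Rule for the calls: active = inhibition above the mean of all tested compounds plus 3 SD, set per screening campaign (cut at about 45% in these data); inactive = the rest.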

The compounds below were run on HCV core protein (residues 1-106) dimerization (assay: blockers of core106 self-association – biochemical, TR-FRET, high-throughput, primary screen (AID 1899)). Conditions: TR-FRET GST/Flag-core106 dimerization, 1536-well; at 5 µM; active compounds read high.
Procedure, shortened: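 Assay system: Tagged HCV core106 pair (GST and Flag) | Buffer or medium: KF-containing HEPES buffer, pH 7.45, DTT, CHAPS, BSA | Also added: Eu donor and XL665 acceptor anti-tag antibodies | Dosing: One concentration, 5 µM, in 0.5% DMSO | Timing: 4 h at 22.5 °C | Technique: TR-FRET 671 and 617 nm emission | Repeats: Singlicate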

Structure (SMILES) | inhibition
COc1ccc(/C=N/NC(=O)c2ccc(Cl)cc2)cc1COC(C)=O | -6.24%
CC(=O)c1ccc(S(=O)(=O)NC2CC(=O)N(c3ccc4c(c3)OCCO4)C2)cc1 (centres undefined) | 0.9%
Cc1nn(CC(=O)N/N=C/c2ccc(F)cc2)c(C)c1[N+](=O)[O-] | -5.44%
CCc1ccc(NC(=O)CN2C(=O)CSC2=O)cc1 | -2.17%
Cc1cc(C)c2nc(N3CCCC3)c(C#N)cc2c1 | 51.7% (active)
O=C(N/N=C/C=C/c1ccco1)c1cccs1 | 11.6%
C=CCOC(=O)C1=C(C)NC(SCC(=O)OCC)=C(C#N)C1c1ccc(C)cc1 (centres undefined) | 59.5% (active)
CSc1ccc(-c2c(C#N)c(N)nc3c2c(C)nn3-c2ccccc2)cc1 | 49.1% (active)
CCOc1ccc(C(=O)Nc2ccncc2)cc1 | -4.79%
O=c1cc(CN2CCN(S(=O)(=O)/C=C/c3ccccc3)CC2)c2ccc(O)cc2o1 | 52.2% (active)
CCC(c1nnnn1Cc1ccco1)N(CCc1ccccc1)Cc1cc2ccc(OC)cc2[nH]c1=O (centres undefined) | 14.3%
O=C(COc1ccc(/C=N/NC(=O)c2ccc(O)cc2)cc1)Nc1ccc([N+](=O)[O-])cc1 | 55.5% (active)
CCOC(=O)Cn1c(=O)oc2cc(S(=O)(=O)N(C)Cc3ccco3)ccc21 | -1.55%
Cc1ccc(NC(=O)c2c(NC(=O)CCC(=O)O)sc3c2CCCCC3)cc1 | 47.6% (active)
O=C(NCc1cccs1)c1cc(-c2ccccn2)nc2ccc(Br)cc12 | 49.3% (active)
CCn1c(C)c(C)c2cc(C(=O)N3CCN(c4cccc(C)c4C)CC3)ccc21 | 18%
Nc1nonc1-n1nnc(C(=O)N/N=C/C2CCCCC2)c1-c1ccccc1 | -6.4%
O=C(Nc1ccc(S(=O)(=O)Nc2nccs2)cc1)c1cc(=O)[nH]c2ccccc12 | 2.23%
CCOc1ccccc1/C=c1\sc2nc(-c3ccco3)nn2c1=O | 62.2% (active)
Cc1cc(C2=NNC(=Nc3ccc(S(=O)(=O)N4CCOCC4)cc3)SC2)c(C)n1CC1CCCO1 (centres undefined) | 55.5% (active)
COc1ccc(/C=C/C2=CC(C)(C)NC(=S)N2)c(OC)c1 | 3.61%
COc1ccc(N2CCN(C(=O)CSc3nnc4ncccn34)CC2)cc1 | -2.8%
CCOc1ccc2c(c1)C(c1ccc(C)cc1)=NNC(c1ccc(C)cc1)=N2 | 6.95%

Structure (SMILES) | inhibition
COc1ccccc1N1CCN(CC(=O)NC(=O)NCc2ccco2)CC1 | -7.99%
O=C(NCC(c1cccs1)N1CCOCC1)c1cc(-c2ccccn2)nc2ccccc12 (centres undefined) | 0.32%
CN(c1ccccc1)c1ccc(/C=c2\s/c(=C(/C#N)C(=O)C(C)(C)C)n(Cc3ccco3)c2=O)cc1 | 63.2% (active)
Cc1ccc(NS(=O)(=O)c2c(C)[nH]c(=O)[nH]c2=O)cc1C | -1.79%
CCC(C)Cn1c(O)cc2nn(-c3nc4ccccc4s3)c(=O)c-2c1C (centres undefined) | 55.2% (active)
CS(=O)(=O)C1=NN2C(=N)/C(=C\c3ccc(OCCOc4ccccc4)cc3)C(=O)N=C2S1 | 18.8%
CC(C)c1ccccc1OCC(O)CN(CC(O)COc1cccc2ccccc12)C(C)C (centres undefined) | -10.3%
CCC(C)(C)n1nnnc1CN1CCN(c2nc3ccc(C)cc3cc2C#N)CC1 | 20.6%
CN1C(=O)/C(=C/c2ccco2)SC1=Nc1cccc(C(=O)O)c1 | 1.21%
COc1ccc2c(CN3CCN(S(=O)(=O)c4cccs4)CC3)cc(=O)oc2c1 | 11.7%
COC(=O)CCCC1=CC2=CC(=O)C(C)(OC(=O)c3cccs3)C(=O)C2=CN1CC(C)C (centres undefined) | 11.6%
CCOC(=O)CSc1nc2ccc(C)cc2n2cnnc12 | -1.27%
COc1ccc(S(=O)(=O)N2CCOC23CCN(S(=O)(=O)c2ccc([N+](=O)[O-])cc2)CC3)cc1 | 7.35%
C=CCn1c(C)cc(C2=NNC(=NCC)SC2)c1C | -4.1%
Cc1ccc(S(=O)(=O)c2c[nH]c3ccc(Cl)cc3c2=O)cc1 | 0.6%
CN1C/C(=C/c2cccs2)C(=O)/C(=C\c2cccs2)C1 | 6.47%
CCC(c1nnnn1Cc1ccco1)N(Cc1cc2cc(OC)ccc2[nH]c1=O)C1CCCCC1 (centres undefined) | 53.5% (active)
CCOC(=O)c1cc(C#N)c(N2CCCCC2)nc1-c1ccccc1 | 13.8%
COc1cccc(/C=C2\Sc3ccc(C(=O)NCC4CCCO4)cc3N(C)C2=O)c1 (centres undefined) | 4.72%
O=C(NCc1ccccn1)c1ccc2nc(-c3ccco3)c(-c3ccco3)nc2c1 | 77.7% (active)
CCCc1nc2c(c(=O)c3ccccc3n2C)c(=O)n1-c1cc(C)cc(C)c1 | 16.2%
CN(C(=O)COC(=O)c1nc(Cl)ccc1Cl)C1CCS(=O)(=O)C1 (centres undefined) | 5.01%
Cc1ccc(/C=C(\C#N)C(=O)Nc2cccc3ncccc23)o1 | 64.5% (active)

Structure (SMILES) | inhibition
Cc1cc(C(=O)N/N=C/c2ccc(O)c([N+](=O)[O-])c2)c(C)n1-c1ccc(F)cc1 | 70.4% (active)
Cc1nn(CC(=O)Nc2nc3ccccc3s2)c(C)c1[N+](=O)[O-] | -2.22%
Cc1ccc(CSCC2Nc3ccc(C(=O)N4CCN(c5ccc(F)cc5)CC4)cc3NC2=O)cc1 (centres undefined) | 67% (active)
COc1ccccc1N(CC(=O)Nc1ccc(C(F)(F)F)cc1)S(C)(=O)=O | -4.98%
COc1cccc(NC(=O)c2ccccc2N(Cc2ccccc2)S(C)(=O)=O)c1 | 1.86%
CC(C)NC(=O)NC(=O)COC(=O)c1ccc(NC(=O)CC#N)cc1 | -2.82%
Cc1cc(/C=C2\SC(=O)N(C)C2=O)c(C)n1-c1cccc(C(=O)O)c1 | 8.51%
Cc1noc(/C=C/c2ccco2)c1S(=O)(=O)N1CCC(C(=O)Nc2ccc(Cl)cn2)CC1 | 9.46%
Cc1ccc(C(=O)N/C(=C/c2ccc(-c3cccc([N+](=O)[O-])c3)o2)C(=O)NCCCN(C)C)cc1 | -11.9%
O=S(=O)(Nc1ccc(O)c2ccccc12)c1ccc(OC(F)(F)F)cc1 | -9.45%
CCOC(=O)N1CCN(C(=O)CSc2nc(C)nc3c2c(=O)n(C)c(=O)n3C)CC1 | -1.3%
CC(=O)c1ccc(S(=O)(=O)N2CCN(C(=O)/C=C/c3ccc4ccccc4n3)CC2)cc1 | 34.5%
O=C(CCCN1C(=O)/C(=C/c2ccccc2)SC1=S)Nc1ccc(O)cc1 | 0.73%
C[C@H]1CCC(=O)N([C@H](CSc2ccccc2)Cc2ccccc2)CC1 | -3.23%
Cc1ccc(-n2ncc3c2CC(C)(C)CC3NC(=O)CCc2cnn(C)c2)cc1 (centres undefined) | -3.34%
CC(C)c1ccc(C2C(C(=O)c3ccco3)=C(O)C(=O)N2CC2CCCO2)cc1 (centres undefined) | -4.24%
COc1ccc(OCC(=O)NN2Cc3ccccc3C2=N)cc1 | -6.41%
CCN1C(=NCCc2cccnc2)N[C@@H](c2ccccc2)[C@H](C(=O)OC)[C@H]1C | 8.18%
Cc1ccc(C(=O)Nc2cccc3ncccc23)cc1[N+](=O)[O-] | 4.3%
Cc1cc(NC(=O)CCC(=O)N(CC(=O)NC2CCCC2)c2ccc(F)cc2)no1 | 0.03%
CC(C(=O)N=Nc1c(O)n(C)c2ccc(Br)cc12)n1cnc2ccccc2c1=O (centres undefined) | 11.6%
Cc1nn2c(c1-c1ccccc1)N=C(c1ccco1)CC2c1ccccc1 (centres undefined) | 54.2% (active)
Cn1nnnc1SCC(=O)N1CCN(C(c2ccccc2)c2ccccc2)CC1 | 2.43%

Structure (SMILES) | inhibition
O=C1Nc2cc(C(=O)N3CCN(c4ccc(F)cc4)CC3)ccc2NC1CSCc1cccc(F)c1 (centres undefined) | 17.5%
CCNC(=O)c1sccc1-n1cccc1 | 0.55%
CSc1nc(-c2ccco2)nn1C(=O)CCc1ccccc1 | -2.5%
O=C(Nc1cccc2ncccc12)C(Cl)(Cl)Cl | -1.9%
O=C(CSc1nnc(-c2ccc([N+](=O)[O-])cc2)o1)Nc1ccccn1 | -13.9%
CCOC(=O)CSC1=C(C#N)C(c2sccc2C)CC(=O)N1 (centres undefined) | 6.38%
COc1ccc(/C=N\NC(=O)c2sc(N)nc2C)cc1OC | 1.3%
CCOC(=O)/C=c1\s/c(=C\c2ccc(C#N)cc2)c(=O)n1CC(=O)Nc1cccc(C)c1C | 11.6%
Fc1ccc2c(c1)C(c1cccnc1)=NNC(c1cccs1)=N2 | -0.24%
CN(CC(=O)Nc1cccc2c1CCCC2)S(=O)(=O)c1ccc(Cl)cc1 | 1.71%
COc1cc(/C=N/NC(=O)c2cc(C)n(-c3ccc(F)cc3)c2C)cc(OC)c1O | 4.09%
O=C1COc2ccc(NC(=O)N3CCN(c4ccc(F)cc4)CC3)cc2N1 | -3.43%
C=CCN1C=C2C(=O)C(C)(OC(=O)CCc3ccccc3)C(=O)C=C2C=C1c1ccc(C#N)cc1 (centres undefined) | 49% (active)
O=C(N/N=C/c1ccc(O)cc1)/C(=C/c1ccc([N+](=O)[O-])cc1)NC(=O)c1ccccc1 | 10.4%
Cc1cc(S(=O)(=O)N2CCOCC2)ccc1OCC(=O)Nc1cccc(C(F)(F)F)c1 | 0.78%
O=C(Nc1ccccc1C(=O)O)c1ccc(N2C(=O)C3CC=CCC3C2=O)cc1 (centres undefined) | -0.72%
CN(C(=O)COC(=O)c1cc(-c2ccco2)nc2ccccc12)C1CCS(=O)(=O)C1 (centres undefined) | 77.2% (active)
Cc1cccc(C(=O)OC(C)C(=O)NC2CCCc3ccccc32)c1O (centres undefined) | -6.15%
Cc1cccc(NC(=O)CN2CCCN(S(=O)(=O)c3ccc(Br)s3)CC2)c1 | 3.89%
COc1ccc(OC)c(NC(=O)N[C@H](Cc2ccccc2)C(=O)NN)c1 | -4.04%
